Source: article PMC8552233 (ACS Omega, 2021)
Read-outs that look alike come from different tables or passages of the source.

Columns and labels:
P. falciparum IspC [1] = molecular target: T1, P. falciparum IspC (Plasmodium falciparum, UniProt O96693); assay: P. falciparum IspC inhibition assay; format: biochemical
T1 sequence (O96693 73-488): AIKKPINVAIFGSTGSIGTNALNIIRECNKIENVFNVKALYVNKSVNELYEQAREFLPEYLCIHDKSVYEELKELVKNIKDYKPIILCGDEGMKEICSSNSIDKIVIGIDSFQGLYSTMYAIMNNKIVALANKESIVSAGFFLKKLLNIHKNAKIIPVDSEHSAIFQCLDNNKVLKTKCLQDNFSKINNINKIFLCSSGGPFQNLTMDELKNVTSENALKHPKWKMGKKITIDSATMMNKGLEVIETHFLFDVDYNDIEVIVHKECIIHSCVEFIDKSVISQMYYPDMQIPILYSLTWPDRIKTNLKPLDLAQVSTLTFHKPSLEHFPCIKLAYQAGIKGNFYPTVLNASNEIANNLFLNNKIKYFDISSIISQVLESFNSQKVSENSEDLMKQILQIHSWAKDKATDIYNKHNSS
How it was run: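 His6-tagged recombinant enzyme (E. coli Rosetta2(DE3), TALON-purified), 0.86 μM in 100 mM Tris pH 7.8, 25 mM MgCl2. Preincubated 10 min at 37 °C with inhibitor, then 150 μM NADPH added for 5 min. Reaction started with 144 μM DXP and A340 followed at 37 °C. IC50 from nonlinear sigmoidal fit of fractional activity versus inhibitor concentration; duplicate.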

P. falciparum IspC [2] = molecular target: T1, P. falciparum IspC; assay: Mechanism of inhibition; format: biochemical; settings: for mode of inhibition with respect to DXP / mode of inhibition with respect to NADPH: Lineweaver-Burk plots; for mode of inhibition with respect to DXP: DXP varied 50-400 μM, NADPH 150 μM; for mode of inhibition with respect to NADPH: NADPH varied 6-30 μM, DXP 144 μM
How it was run: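 N-terminal His6-tagged recombinant enzyme, expressed in E. coli Rosetta2(DE3) and purified by TALON affinity chromatography. […] NADPH oxidation read at 340 nm. Mode taken from Lineweaver–Burk linear fits, Ki from secondary plots; at least triplicate.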

[3] = cited from earlier work
P. falciparum IspC [4] = molecular target: T1, P. falciparum IspC; settings: cited from earlier work
[5] = tested on: Mycobacterium tuberculosis; settings: antibacterial activity; cited from earlier work

## O=C(CCCc1ccccc1)N(O)C/C=C/P(=O)([O-])O.[Na+] [2b, Sodium Hydrogen [(1E)-3-(N-hydroxy-4-phenylbutanamido)prop-1-en-1-yl]phosphonate]
P. falciparum IspC [1]
  IC50: 0.9 µM
P. falciparum IspC [2]
  mode of inhibition with respect to DXP: competitive
  mode of inhibition with respect to NADPH: uncompetitive

## O=CN(O)CCCP(=O)(O)O [1a, fosmidomycin]
[3]
  serum half-life: short
P. falciparum IspC [4]
  mode of inhibition with respect to DXP: competitive
  mode of inhibition with respect to NADPH: uncompetitive

## O=C(CCc1ccccc1)N(O)C/C=C/P(=O)([O-])O.[Na+] [1b, Sodium Hydrogen [(1E)-3-(N-hydroxy-3-phenylpropanamido)prop-1-en-1-yl]phosphonate]
P. falciparum IspC [1]
  IC50: 1.31 µM
P. falciparum IspC [2]
  mode of inhibition with respect to DXP: competitive
  mode of inhibition with respect to NADPH: uncompetitive

## O=C(CCCc1ccccc1)N(O)CCCP(=O)([O-])O.[Na+] [4a]
P. falciparum IspC [1]
  IC50: 1.34 µM
P. falciparum IspC [2]
  mode of inhibition with respect to DXP: competitive
  mode of inhibition with respect to NADPH: uncompetitive

## CC(=O)N(O)CCCP(=O)(O)O [2a, FR900098]
P. falciparum IspC [2]
  Ki: 0.009 µM
  mode of inhibition with respect to DXP: competitive
  mode of inhibition with respect to NADPH: uncompetitive
[3]
  serum half-life: short
P. falciparum IspC [4]
  mode of inhibition with respect to DXP: competitive
  mode of inhibition with respect to NADPH: uncompetitive
[5]
  MIC: > 500 µg/mL

## CC(=O)N(C/C=C/P(=O)([O-])O)OCc1ccc(-c2ccccc2)cc1.[Na+] [1d]
P. falciparum IspC [1]
  IC50: 5.67 µM
P. falciparum IspC [2]; 1d versus 3c
  Ki relative to DXP, fold higher than that of 3c: 3 fold
P. falciparum IspC [2]
  mode of inhibition with respect to DXP: competitive
  mode of inhibition with respect to NADPH: competitive

## CC(=O)N(CCCP(=O)([O-])O)OCc1ccc(-c2ccccc2)cc1.[Na+] [3c]
P. falciparum IspC [1]
  IC50: 0.804 µM
P. falciparum IspC [2]
  mode of inhibition with respect to DXP: competitive
  mode of inhibition with respect to NADPH: competitive

## CCCCC(=O)N(O)CCCP(=O)([O-])O.[Na+] [3a, Sodium Hydrogen-3-(N-hydroxypentanamido)propylphosphonate]
P. falciparum IspC [1]
  IC50: 2.45 µM
P. falciparum IspC [2]
  mode of inhibition with respect to DXP: competitive
  mode of inhibition with respect to NADPH: uncompetitive
